Assay [1] is described as follows: reducers of endogenous Her2 protein level, primary screen, SKBR3 breast tumor cells, AlphaScreen, ATP viability (AID 461;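 active = Her2 level under about 52% in both replicate screens, with viability over 70% of control, limit read from the data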;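 for Her2 level: lower value means less Her2 protein in the cells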;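 for viability: percent of carrier control wells set as 100% viability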). To be noted: 18-24 h, measured here: SKBR3 viability, ATP luminescence, at 10 µM.
For assay [2], the target named is Receptor tyrosine-protein kinase erbB-2 (Homo sapiens) (UniProt P04626). Described as above. Particulars: 18-24 h, at 10 µM, stronger effect = lower value.
Assay [3] can be described thus: SK-BR-3 cell growth inhibitors, pilot screen, 24 h, human (AID 572;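 active = viability at or below 10% of carrier control in both of two separate runs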;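 note: compound exposure lasted between 18 and 24 h rather than exactly 24 h; 100% = carrier-treated control wells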). To be noted: SK-BR-3 viability, CellTiter-Glo luminescence, at 10 µM, stronger effect = lower value. For orientation: Cellular ATP, detected with luciferase, serves as a proxy for viable cell number.
A short description of assay [4]: HUVEC growth inhibition – cell-based, human, primary screen (AID 575;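 active = viability at or below 30% in both replicate assays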;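 note: 100% = median of untreated cell wells with 0.1% DMSO on each plate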). Particulars: HUVEC proliferation, CellTiter-Glo luminescence, 72 h; at 10 µM; stronger effect = lower value. The essentials: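 material = primary HUVEC, no more than 12 passages | input = 1250 cells per well | controls = vehicle and MePR control wells | measured by = CTG luminescence | times = 72 h compound incubation | format = collagen-coated 384-well format | read-out = % viability vs DMSO wells | doses = single 10 µM dose, 0.1% DMSO, from 5x medium stock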

A short description of assay [5]: growth inhibitors of H69AR lung tumor, primary screen, human, duplicate replicates (AID 580;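 active = viability at or under a set limit in both replicates, limit being median viability minus 3 SD, cut at about 48% in these data, passing the limit was not always enough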;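 note: 100% = mean luminescence of untreated wells and 0% = no signal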). Particulars: H69AR lung tumor cells viability, ATP luminescence, 72 h; at 10 µM; stronger effect = lower value.
Assay [6] is described as follows: reversal of MRP1-mediated doxorubicin resistance, pilot screen, H69AR cells, doxorubicin co-treatment (AID 601;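 active = viability loss from added drug above about 55%, and viability with drug at most 40%, in both replicates, limit read from the data, passing the limit was not always enough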). To be noted: CellTiter-Glo, 72 h, at 10 µM; for differential viability (reversal): stronger effect = higher value.
Assay [7] in a line: 384-well plate pilot, post-Golgi transport modulator project, inhibition of yeast transport mutant growth (AID 636; in the data active = inhibition above about 31%). To be noted: absorbance 615 nm, about 18 h, stronger effect = higher value.
The nature of assay [8]: growth suppression of yeast trafficking mutant, preliminary HTS, modulators of trafficking downstream of Golgi apparatus project, 1536-format plate, OD 615 nm (AID 637). To be noted: yeast transport mutant growth, absorbance 615 nm, 18 h; stronger effect = higher value.
Where [9] appears, read: H69AR cells + 2 uM doxorubicin, measured here: viability with 2 uM doxorubicin, stronger effect = lower value.
Setting [10] is: H69AR cells, compound alone cytotoxicity.

By viability is commonly meant a read-out of living cells in per cent, often relative to untreated cells. The term inhibition denotes the drop in the measured response relative to a control, in per cent.

Each structure is given as a SMILES string. Active and inactive are the calls of the source. Cut-off read from the data, not from the text of the source, unless noted: active = inhibition above about 30%; inactive = the rest.

Sequence of Receptor tyrosine-protein kinase erbB-2 (Homo sapiens) (P04626 whole entry, looked up): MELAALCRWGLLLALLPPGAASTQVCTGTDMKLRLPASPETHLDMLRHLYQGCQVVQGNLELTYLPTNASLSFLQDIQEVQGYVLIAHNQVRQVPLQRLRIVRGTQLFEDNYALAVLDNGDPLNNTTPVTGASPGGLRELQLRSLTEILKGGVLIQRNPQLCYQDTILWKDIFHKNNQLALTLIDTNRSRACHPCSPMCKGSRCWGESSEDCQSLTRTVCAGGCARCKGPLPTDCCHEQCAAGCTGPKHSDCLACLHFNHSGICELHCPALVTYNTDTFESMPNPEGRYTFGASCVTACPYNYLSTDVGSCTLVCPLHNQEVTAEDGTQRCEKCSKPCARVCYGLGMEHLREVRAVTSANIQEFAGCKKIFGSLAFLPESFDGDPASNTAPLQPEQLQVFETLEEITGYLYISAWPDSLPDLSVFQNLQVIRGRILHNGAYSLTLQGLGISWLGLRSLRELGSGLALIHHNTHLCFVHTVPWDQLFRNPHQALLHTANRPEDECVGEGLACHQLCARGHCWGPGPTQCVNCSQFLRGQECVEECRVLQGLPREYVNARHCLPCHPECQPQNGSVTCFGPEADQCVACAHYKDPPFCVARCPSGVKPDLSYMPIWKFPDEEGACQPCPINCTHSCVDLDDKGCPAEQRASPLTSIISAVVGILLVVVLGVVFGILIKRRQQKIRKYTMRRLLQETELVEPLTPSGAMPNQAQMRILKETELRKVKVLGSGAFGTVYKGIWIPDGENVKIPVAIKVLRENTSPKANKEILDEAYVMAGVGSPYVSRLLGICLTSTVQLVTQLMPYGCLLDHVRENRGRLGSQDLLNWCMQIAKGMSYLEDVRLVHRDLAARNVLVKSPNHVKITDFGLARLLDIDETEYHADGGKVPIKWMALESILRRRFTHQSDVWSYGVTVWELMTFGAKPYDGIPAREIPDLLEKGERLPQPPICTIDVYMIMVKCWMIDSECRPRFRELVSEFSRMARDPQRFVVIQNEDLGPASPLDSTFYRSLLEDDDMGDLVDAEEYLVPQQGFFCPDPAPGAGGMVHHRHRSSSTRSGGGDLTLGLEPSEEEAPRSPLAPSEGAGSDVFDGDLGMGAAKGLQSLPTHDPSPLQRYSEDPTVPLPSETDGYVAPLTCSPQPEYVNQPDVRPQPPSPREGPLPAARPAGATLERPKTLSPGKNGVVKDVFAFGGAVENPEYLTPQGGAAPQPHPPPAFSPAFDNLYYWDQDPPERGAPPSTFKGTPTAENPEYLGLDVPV

Turning to `COc1ccc2ccccc2c1CN1CCCC(CO)C1` (stereo not given), the viability in assay [1] was 92.5%; in assay [3] it was 92.5% (inactive); in assay [4] it was 92.9% (inactive); in assay [5], 82% (inactive); in assay [6] (setting [9]), 80.5%; in assay [6] (setting [10]) it was 82%. In addition, the Her2 level in assay [2] is 85.5% (inactive). Also, the differential viability (reversal) in assay [6] (H69AR cells + 2 uM doxorubicin) is 1.51% (inactive). Further, the inhibition in assay [7] is -1.82% (inactive); in assay [8] it was 0.82% (inactive).

Turning to `Cc1nn(C)cc1/C=N/O`, the viability is 100% in assay [1]; 100% (inactive) in assay [3]; 95.8% (inactive) in assay [4]; 104% (inactive) in assay [5]; 96.5% in assay [6] (setting [9]); 104% in assay [6] (setting [10]). Moreover, the Her2 level in assay [2] is 105% (inactive). Further, the differential viability (reversal) in assay [6] (H69AR cells + 2 uM doxorubicin) is 7.1% (inactive). For the same compound, the results for the inhibition in assay [7] and in assay [8] were -7.47% (inactive) and 1.45% (inactive), respectively.

`COc1ccccc1NS(=O)(=O)c1ccc(OC)c(OC)c1`: the viability in assay [1] was 86%; in assay [3] it was 86% (inactive); in assay [4], 91.6% (inactive); in assay [5], 99.8% (inactive); in assay [6] (setting [9]) it was 103%; in assay [6] (setting [10]), 99.8%. In addition, the Her2 level in assay [2] is 85% (inactive). Besides, the differential viability (reversal) in assay [6] (H69AR cells + 2 uM doxorubicin) was -3.15% (inactive). The inhibition in assay [7] was -6.62% (inactive); in assay [8] it was 6.56% (inactive).

For the compound `c1ccc(-c2n[nH]c3ccccc23)cc1`, the viability was 118% in assay [1]; 118% (inactive) in assay [3]; 84.9% (inactive) in assay [4]; 103% (inactive) in assay [5]; 91.9% in assay [6] (setting [9]); 103% in assay [6] (setting [10]). The Her2 level in assay [2] was 85% (inactive). In addition, in assay [6] (H69AR cells + 2 uM doxorubicin), the differential viability (reversal) is 11.4% (inactive). Also, the values for the inhibition in assay [7] and in assay [8] were -3.55% (inactive) and 2.1% (inactive), respectively.

`COc1cc(C(N)=O)ccc1OCc1ccccc1`: the viability in assay [1] was 86%; in assay [3] it was 86% (inactive); in assay [4] it was 91.6% (inactive); in assay [5], 98.7% (inactive); in assay [6] (setting [9]), 90.8%; in assay [6] (setting [10]), 98.7%. Further, the Her2 level in assay [2] was 83.5% (inactive). Moreover, the differential viability (reversal) in assay [6] (H69AR cells + 2 uM doxorubicin) was 8% (inactive). The inhibition in assay [7] is -1.45% (inactive); in assay [8], -7.14% (inactive).

In the case of `CCOC(=O)CSC1=C(C#N)C(c2ccc(Cl)cc2)C(C(=O)OC)C(=O)N1` (stereo not given), the viability was 104% in assay [1]; 104% (inactive) in assay [3]; 85.4% (inactive) in assay [4]; 88.5% (inactive) in assay [5]; 88.4% in assay [6] (setting [9]); 88.5% in assay [6] (setting [10]). In addition, in assay [2], the Her2 level was 143% (inactive). Moreover, the differential viability (reversal) in assay [6] (H69AR cells + 2 uM doxorubicin) is 0.1% (inactive). Moreover, the inhibition in assay [7] was -4.74% (inactive); in assay [8], 4.83% (inactive).

For `O=S(=O)(c1ccc(OCC(O)CN2CCc3ccccc3C2)cc1)N1CCOCC1` (stereo not given), the viability in assay [1] is 89%; in assay [3], 89% (inactive); in assay [4], 98.2% (inactive); in assay [5] it was 87.6% (inactive); in assay [6] (setting [9]), 84.6%; in assay [6] (setting [10]), 87.6%. Moreover, in assay [2], the Her2 level was 83.5% (inactive). The differential viability (reversal) in assay [6] (H69AR cells + 2 uM doxorubicin) is 2.98% (inactive). Also, the inhibition was -1.71% (inactive) in assay [7] and -2.73% (inactive) in assay [8].

For the compound `O=C(CSc1nnnn1C1CCCC1)N1CCN(C(=O)c2ccco2)CC1`, the viability in assay [1] is 82%; in assay [3], 82% (inactive); in assay [4], 105% (inactive); in assay [5], 105% (inactive); in assay [6] (setting [9]), 103%; in assay [6] (setting [10]), 105%. Moreover, the Her2 level in assay [2] is 89.5% (inactive). Besides, the differential viability (reversal) in assay [6] (H69AR cells + 2 uM doxorubicin) was 1.94% (inactive). The values for the inhibition in assay [7] and in assay [8] were -3.11% (inactive) and 4.59% (inactive), respectively.

On to `Cc1cc(C)c2c(n1)nn1c(NCCCN3CCOCC3)cc(C)nc21`, for which the viability was 106% in assay [1]; 106% (inactive) in assay [3]; 98.8% (inactive) in assay [4]; 97.7% (inactive) in assay [5]; 90.6% in assay [6] (setting [9]); 97.7% in assay [6] (setting [10]). Besides, the Her2 level in assay [2] is 79% (inactive). Moreover, in assay [6] (H69AR cells + 2 uM doxorubicin), the differential viability (reversal) was 7.13% (inactive). For the same compound, the inhibition in assay [7] was -5.54% (inactive); in assay [8], 2.38% (inactive).

In the case of `Cc1ccccc1NS(=O)(=O)c1cc(C(=O)N2CCCC2)ccc1C`, the viability was 108% in assay [1]; 108% (inactive) in assay [3]; 82.9% (inactive) in assay [4]; 84.2% (inactive) in assay [5]; 88.4% in assay [6] (setting [9]); 84.2% in assay [6] (setting [10]). Also, in assay [2], the Her2 level was 91.5% (inactive). In assay [6] (H69AR cells + 2 uM doxorubicin), the differential viability (reversal) was -4.14% (inactive). For the same compound, the inhibition in assay [7] was -5.14% (inactive); in assay [8], -8.25% (inactive).

Regarding `Nc1nc(CSc2nc3ccccc3[nH]2)nc(N2CCOCC2)n1`, the viability in assay [1] was 96%; in assay [3], 96% (inactive); in assay [4], 109% (inactive); in assay [5] it was 92.8% (inactive); in assay [6] (setting [9]) it was 91.9%; in assay [6] (setting [10]), 92.8%. In addition, the Her2 level in assay [2] is 100% (inactive). For the same compound, the differential viability (reversal) in assay [6] (H69AR cells + 2 uM doxorubicin) is 0.96% (inactive). For the same compound, the values for the inhibition in assay [7] and in assay [8] were -0.13% (inactive) and -3.83% (inactive), respectively.

`CCOc1cc(C2/C(=C(/O)c3ccc(OC(C)C)cc3)C(=O)C(=O)N2CCCOC)ccc1O` (stereo not given): the viability is 91.5% in assay [1]; 91.5% (inactive) in assay [3]; 103% (inactive) in assay [4]; 99.1% (inactive) in assay [5]; 97.4% in assay [6] (setting [9]); 99.1% in assay [6] (setting [10]). The Her2 level in assay [2] is 83.5% (inactive). Further, the differential viability (reversal) in assay [6] (H69AR cells + 2 uM doxorubicin) was 1.7% (inactive). In addition, the inhibition in assay [7] is 1.82% (inactive); in assay [8], 3.17% (inactive).

As to `COc1ccc(CC(=O)Nc2ccc(OC)c(NC(=O)c3ccco3)c2)cc1`, the viability in assay [1] was 91%; in assay [3], 91% (inactive); in assay [4], 85.8% (inactive); in assay [5] it was 81.9% (inactive); in assay [6] (setting [9]) it was 91.5%; in assay [6] (setting [10]), 81.9%. In addition, the Her2 level in assay [2] is 106% (inactive). Further, in assay [6] (H69AR cells + 2 uM doxorubicin), the differential viability (reversal) is -9.55% (inactive). The inhibition in assay [7] was 4% (inactive); in assay [8], -2.38% (inactive).

In the case of `COc1ccc(S(=O)(=O)NCCOc2ccccc2)cc1OC`, the viability was 94% in assay [1]; 94% (inactive) in assay [3]; 97.7% (inactive) in assay [4]; 91.5% (inactive) in assay [5]; 94.1% in assay [6] (setting [9]); 91.5% in assay [6] (setting [10]). In addition, the Her2 level in assay [2] is 90.5% (inactive). In assay [6] (H69AR cells + 2 uM doxorubicin), the differential viability (reversal) was -2.55% (inactive). Also, the inhibition in assay [7] is 6.76% (inactive); in assay [8], 2.3% (inactive).

Regarding `CN(Cc1ccccc1)Cc1nc2c([nH]1)c(=O)[nH]c(=O)n2C`, the viability in assay [1] is 92%; in assay [3], 92% (inactive); in assay [4] it was 79.2% (inactive); in assay [5] it was 90.9% (inactive); in assay [6] (setting [9]) it was 82.6%; in assay [6] (setting [10]), 90.9%. Moreover, the Her2 level in assay [2] is 90.5% (inactive). For the same compound, the differential viability (reversal) in assay [6] (H69AR cells + 2 uM doxorubicin) was 8.36% (inactive). Moreover, the results for the inhibition in assay [7] and in assay [8] were -3.6% (inactive) and -1.31% (inactive), respectively.

As to `COc1ccc(-c2nnc(SCC(=O)Nc3cc(C)on3)n2C)cc1OC`, the viability is 101% in assay [1]; 101% (inactive) in assay [3]; 108% (inactive) in assay [4]; 105% (inactive) in assay [5]; 92.6% in assay [6] (setting [9]); 105% in assay [6] (setting [10]). The Her2 level in assay [2] is 90% (inactive). Further, the differential viability (reversal) in assay [6] (H69AR cells + 2 uM doxorubicin) was 11.9% (inactive). Besides, the results for the inhibition in assay [7] and in assay [8] were -6.22% (inactive) and 4.59% (inactive), respectively.
